≈ marks a conversion by molar mass, not a printed value.
Key:
Type in all cases: functional
[1] = system: Staphylococcus aureus; assay: Antibacterial activity against methicillin-sensitive Staphylococcus aureus ATCC 9144 measured after overnight incubation by microbroth dilution method
Procedure, shortened: (§1)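 Microbroth dilution: DMSO stocks diluted in water, 2-fold series. Overnight TSB cultures back-diluted to OD 0.01 and mixed 1:1 with compound. Incubated overnight at 37 °C; MIC taken as lowest concentration without visible growth (<0.1 OD600). Run in duplicate; matching DMSO levels checked for effect on growth.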

[2] = system: Staphylococcus aureus; assay: Antibacterial activity against methicillin-resistant Staphylococcus aureus EMRSA15 measured after overnight incubation by microbroth dilution method; procedure, shortened: as §1
[3] = system: Enterococcus faecalis; assay: Antibacterial activity against vancomycin resistant Enterococcus faecalis NCTC12201 measured after overnight incubation by microbroth dilution method; procedure, shortened: as §1
[4] = system: Staphylococcus aureus; assay: Antibacterial activity against methicillin-resistant Staphylococcus aureus MRSA252 measured after overnight incubation by microbroth dilution method; procedure, shortened: as §1
[5] = system: Enterococcus faecalis; assay: Antibacterial activity against vancomycin sensitive Enterococcus faecalis NCTC775 measured after overnight incubation by microbroth dilution method; procedure, shortened: as §1
[6] = system: Enterococcus faecalis; assay: Antibacterial activity against vancomycin resistant Enterococcus faecalis NCTC12204 measured after overnight incubation by microbroth dilution method; procedure, shortened: as §1
[7] = system: Klebsiella pneumoniae; assay: Antibacterial activity against Klebsiella pneumoniae NCTC13368 measured after overnight incubation in presence of polymyxin B nonapeptide by microbroth dilution method
[8] = system: Klebsiella pneumoniae; assay: Antibacterial activity against Klebsiella pneumoniae M6 measured after overnight incubation by microbroth dilution method
Procedure, shortened: (§2)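 Microbroth dilution MIC. Compound DMSO stocks were diluted in water as a 2-fold series. Overnight TSB cultures were back-diluted to OD 0.01 and mixed 1:1 with compound. Plates were incubated overnight at 37 °C. MIC was the lowest concentration without visible growth (<0.1 OD600), run in duplicate.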

[9] = system: Klebsiella pneumoniae; assay: Antibacterial activity against Klebsiella pneumoniae NCTC13368 measured after overnight incubation by microbroth dilution method; procedure, shortened: as §2
[10] = system: Escherichia coli; assay: Antibacterial activity against Escherichia coli NCTC12923 measured after overnight incubation in presence of polymyxin B nonapeptide by microbroth dilution method
[11] = system: Pseudomonas aeruginosa; assay: Antibacterial activity against Pseudomonas aeruginosa PAO1 measured after overnight incubation in presence of polymyxin B nonapeptide by microbroth dilution method
[12] = system: Acinetobacter baumannii; assay: Antibacterial activity against Acinetobacter baumannii AYE measured after overnight incubation by microbroth dilution method; procedure, shortened: as §2
[13] = system: Pseudomonas aeruginosa; assay: Antibacterial activity against Pseudomonas aeruginosa PAO1 measured after overnight incubation by microbroth dilution method; procedure, shortened: as §2
[14] = system: Staphylococcus aureus; assay: Antibacterial activity against methicillin resistant Staphylococcus aureus NCTC13277 measured after overnight incubation by microbroth dilution method; procedure, shortened: as §1
[15] = system: Acinetobacter baumannii; assay: Antibacterial activity against Acinetobacter baumannii ATCC 17978 measured after overnight incubation by microbroth dilution method; procedure, shortened: as §2
[16] = system: Pseudomonas aeruginosa; assay: Antibacterial activity against Pseudomonas aeruginosa NCTC13437 measured after overnight incubation in presence of polymyxin B nonapeptide by microbroth dilution method
[17] = system: Staphylococcus aureus; assay: Antibacterial activity against methicillin sensitive Staphylococcus aureus NCTC 6571 measured after overnight incubation by microbroth dilution method; procedure, shortened: as §1
[18] = system: Escherichia coli; assay: Antibacterial activity against Escherichia coli NCTC12923 measured after overnight incubation by microbroth dilution method; procedure, shortened: as §2
[19] = system: Acinetobacter baumannii; assay: Antibacterial activity against Acinetobacter baumannii AYE measured after overnight incubation in presence of polymyxin B nonapeptide by microbroth dilution method
[20] = system: Staphylococcus aureus; assay: Antibacterial activity against methicillin resistant Staphylococcus aureus NCTC13616 measured after overnight incubation by microbroth dilution method; procedure, shortened: as §1
[21] = system: Acinetobacter baumannii; assay: Antibacterial activity against Acinetobacter baumannii ATCC 17978 measured after overnight incubation in presence of polymyxin B nonapeptide by microbroth dilution method
[22] = system: Pseudomonas aeruginosa; assay: Antibacterial activity against Pseudomonas aeruginosa NCTC13437 measured after overnight incubation by microbroth dilution method; procedure, shortened: as §2
[23] = system: Klebsiella pneumoniae; assay: Antibacterial activity against Klebsiella pneumoniae M6 measured after overnight incubation in presence of polymyxin B nonapeptide by microbroth dilution method

Cc1cc(CNOCc2ccccc2)c(C)n1-c1ccc(F)cc1
MIC [1]: > 64 mg/L | MIC [2]: > 64 mg/L | MIC [3]: > 64 mg/L | MIC [4]: > 64 mg/L | MIC [5]: > 64 mg/L | MIC [6]: > 64 mg/L

Cc1ccc(CNCc2cc(C)n(-c3ccc(Cl)cc3)c2C)cc1
MIC [1]: 64 mg/L (≈ 189 µM) | MIC [2]: 64 mg/L (≈ 189 µM) | MIC [3]: 64 mg/L (≈ 189 µM) | MIC [4]: 64 mg/L (≈ 189 µM) | MIC [5]: 64 mg/L (≈ 189 µM) | MIC [6]: 32 mg/L (≈ 94.4 µM)

Cc1cc(CN2CCN(C3C4CC5CC(C4)CC3C5)CC2)c(C)n1-c1ccc(C(C)C)cc1 (centres undefined)
MIC [1]: 32 mg/L (≈ 71.8 µM) | MIC [2]: 32 mg/L (≈ 71.8 µM) | MIC [3]: 8 mg/L (≈ 17.9 µM) | MIC [4]: 32 mg/L (≈ 71.8 µM) | MIC [5]: 16 mg/L (≈ 35.9 µM) | MIC [6]: 8 mg/L (≈ 17.9 µM)

Cc1cccc(-n2c(C)cc(CN3CCN(C4C5CC6CC(C5)CC4C6)CC3)c2C)c1 (centres undefined)
MIC [1]: 64 mg/L (≈ 153 µM) | MIC [2]: 64 mg/L (≈ 153 µM) | MIC [3]: 64 mg/L (≈ 153 µM) | MIC [4]: 64 mg/L (≈ 153 µM) | MIC [5]: 64 mg/L (≈ 153 µM) | MIC [6]: 64 mg/L (≈ 153 µM)

Cc1cc(CNCc2ccccc2)c(C)n1-c1ccc(F)cc1
MIC [1]: > 128 mg/L | MIC [2]: > 128 mg/L | MIC [3]: 64 mg/L (≈ 208 µM) | MIC [4]: 64 mg/L (≈ 208 µM) | MIC [5]: 64 mg/L (≈ 208 µM) | MIC [6]: 32 mg/L (≈ 104 µM)

Cc1cc(CN2CCN(C3CCCCC3)CC2)c(C)n1-c1ccc(Cl)cc1
MIC [1]: 128 mg/L (≈ 332 µM) | MIC [2]: > 128 mg/L | MIC [3]: 128 mg/L (≈ 332 µM) | MIC [4]: > 128 mg/L | MIC [5]: 128 mg/L (≈ 332 µM) | MIC [6]: 128 mg/L (≈ 332 µM)

Cc1c(CNCc2ccccc2)cc(-c2ccc(Cl)cc2)n1-c1ccc(Cl)cc1
MIC [7]: > 128 mg/L | MIC [8]: > 128 mg/L | MIC [9]: > 128 mg/L | MIC [10]: > 128 mg/L | MIC [11]: > 128 mg/L | MIC [12]: > 128 mg/L | MIC [3]: 4 mg/L (≈ 9.49 µM) | MIC [13]: > 128 mg/L | MIC [14]: 4 mg/L (≈ 9.49 µM) | MIC [15]: > 128 mg/L | MIC [16]: > 128 mg/L | MIC [17]: 8 mg/L (≈ 19 µM) | MIC [18]: > 128 mg/L | MIC [19]: 16 mg/L | MIC [20]: 8 mg/L (≈ 19 µM) | MIC [21]: 16 mg/L | MIC [5]: 4 mg/L (≈ 9.49 µM) | MIC [22]: > 128 mg/L | MIC [23]: 32 mg/L

Cc1cc(CN2CCN(C3C4CC5CC(C4)CC3C5)CC2)c(C)n1-c1ccc(Cl)cc1 (centres undefined)
MIC [1]: 16 mg/L (≈ 36.5 µM) | MIC [2]: 32 mg/L (≈ 73 µM) | MIC [3]: 16 mg/L (≈ 36.5 µM) | MIC [4]: 32 mg/L (≈ 73 µM) | MIC [5]: 16 mg/L (≈ 36.5 µM) | MIC [6]: 16 mg/L (≈ 36.5 µM)

Cc1c(CNC2CCCCC2)cc(-c2ccc(Cl)cc2)n1-c1ccccc1C(F)(F)F
MIC [8]: > 128 mg/L | MIC [9]: > 128 mg/L | MIC [12]: 128 mg/L (≈ 286 µM) | MIC [3]: 4 mg/L (≈ 8.95 µM) | MIC [13]: > 128 mg/L | MIC [14]: 8 mg/L (≈ 17.9 µM) | MIC [15]: > 128 mg/L | MIC [17]: 4 mg/L (≈ 8.95 µM) | MIC [18]: > 128 mg/L | MIC [20]: 8 mg/L (≈ 17.9 µM) | MIC [5]: 4 mg/L (≈ 8.95 µM) | MIC [22]: > 128 mg/L | MIC [6]: 2 mg/L (≈ 4.47 µM)

From ChEMBL document CHEMBL4359823, “Switching on the activity of 1,5-diaryl-pyrrole derivatives against drug-resistant ESKAPE bacteria: Structure-activity relationships and mode of action studies” (Eur J Med Chem, 2019)
